A short description of data set [1]: Dissociation constant, pKa of the compound. In kind it is physicochemical.
A further data set concerns the target Arylsulfatase (Pseudomonas aeruginosa (strain ATCC 15692 / PAO1 / 1C / PRS 101 / LMG12228), UniProt P51691). Description: Inhibition of Pseudomonas aeruginosa recombinant arylsulfatase A expressed in Escherichia coli.
Data set [2] can be described thus: Inhibition of Helix pomatia type H1 recombinant sulfatase expressed in Escherichia coli. Summed up: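 Snail sulfatase incubated at pH 7 with 0–500 µM 3-nitrophenyl sulfamate; residual activity plotted semi-logarithmically against time, and pseudo-first-order rates replotted against inactivator concentration to fit Ki and kinact (E + I ⇌ E·I → E–P).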
The nature of data set [3]: Inhibition of Patella vulgata type 5 recombinant sulfatase expressed in Escherichia coli. Summed up: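 Limpet sulfatase at pH 7 with 0–12.5 mM sulfamate; semi-logarithmic plots of residual activity over time, inactivation rates replotted against concentration to give Ki and kinact.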
Data set [4] is described as follows: Inhibition of abalone entrails type 8 recombinant sulfatase expressed in Escherichia coli by fast phase inactivation. On the set-up: species or system Haliotis corrugata.
Data set [5] is described as follows: Inhibition of abalone entrails type 8 recombinant sulfatase expressed in Escherichia coli by slow phase inactivation. The arrangement: species or system Haliotis corrugata.
Data set [6] can be described thus: Chemical decomposition at pH 7 after 15 mins. As to conditions: buffer.

Chain of Arylsulfatase (P51691 whole entry): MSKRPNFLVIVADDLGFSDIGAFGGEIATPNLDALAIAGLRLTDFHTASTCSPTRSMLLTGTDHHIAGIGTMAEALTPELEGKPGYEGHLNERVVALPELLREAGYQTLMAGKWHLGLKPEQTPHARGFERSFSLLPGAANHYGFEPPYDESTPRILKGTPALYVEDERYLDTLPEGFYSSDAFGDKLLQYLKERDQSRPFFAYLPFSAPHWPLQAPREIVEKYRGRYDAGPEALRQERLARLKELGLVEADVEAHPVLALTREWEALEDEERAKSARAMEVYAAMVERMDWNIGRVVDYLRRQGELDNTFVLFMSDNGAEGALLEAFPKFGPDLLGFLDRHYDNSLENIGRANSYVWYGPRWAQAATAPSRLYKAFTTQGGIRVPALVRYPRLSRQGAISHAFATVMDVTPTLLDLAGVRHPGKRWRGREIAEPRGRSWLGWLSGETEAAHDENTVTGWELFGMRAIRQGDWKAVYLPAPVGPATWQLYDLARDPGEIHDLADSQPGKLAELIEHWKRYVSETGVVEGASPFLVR

For the compound `O=[N+]([O-])c1ccc(OS(=O)(=O)O)cc1`, the pKa (as a rule, the negative logarithm of the acid dissociation constant) in data set [1] is 7.14.
For `NS(=O)(=O)Oc1cccc([N+](=O)[O-])c1`, the Ki at Arylsulfatase is 0.13 µM; in data set [2], 35 µM; in data set [3] it was 980 µM; in data set [4], 1600 µM; in data set [5] it was 5000 µM. In addition, the decomposed at 0.25 h in data set [6] stood at 4.2%.

The values above are taken from ChEMBL document CHEMBL1154522, “Aryl sulfamates are broad spectrum inactivators of sulfatases: effects on sulfatases from various sources” (Bioorg Med Chem Lett, 2009).
